19 compounds from ChEMBL document CHEMBL2440059, “Antiproliferative, antiandrogenic and cytotoxic effects of novel caffeic acid derivatives in LNCaP human androgen-dependent prostate cancer cells” (Bioorg Med Chem, 2013) can be followed below.

Molecules are shown by their SMILES. Calls of active or inactive are those of the source. The rule behind the calls is not given here.

A word on the IC50: it is the concentration needed to halve the response being measured. The inhibition is how much of the control response was suppressed.

Assay [1] concerns Radical scavenging activity. The assay is described as follows: Antioxidant activity assessed as DPPH radical scavenging activity after 30 mins by spectrophotometry. The assay is classed as functional. In short, it runs like this: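 Ethanolic DPPH ([…], stock) was mixed 1:1 with increasing concentrations of compound in ethanol and held in the dark 30 min at room temperature. Absorbance was read at 520 nm, with control OD accepted within 0.350–0.360. Activity was taken as % inhibition of absorbance and IC50 came from a variable-slope sigmoidal fit. Triplicates, two independent experiments.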
(The DPPH test is a chemical assay of radical scavenging.)

Assay [2] concerns LNCaP. The experiment in a line: Antiproliferative activity against human LNCAP cells at 1 to 10 uM after 72 hrs in presence of DHT. Type of assay: functional, cell-based. An outline of the steps:
(§1)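 LNCaP cells (fewer than 18 passages) were seeded at 25 × 10³ cells/well on electrode-microarray plates in phenol red-free medium with 10% stripped FBS. After 24 h they were exposed to compounds with or without 0.1 nM DHT, in 0.2% final DMSO. Proliferation was tracked as impedance in real time over 72 h. Duplicates, three experiments; doubling time was derived from the growth rate.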

Assay [3] relates to LNCaP. The experiment in a line: Cytotoxicity against human LNCAP cells assessed as reduction in cell viability after 24 hrs by WST-1 assay.
For assay [4], the system named is LNCaP. The experiment in a line: Cytotoxicity against human LNCAP cells assessed as reduction in cell viability at 100 uM after 24 hrs by WST-1 assay. The assay is classed as functional. An outline of the steps:
(§2)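 LNCaP cells were acclimatised 24 h in complete medium, after which the medium was refreshed. Compounds were added from DMSO (0.1% final, 0.1% DMSO controls) over 0.1–100 μM for a 24 h exposure. Quadruplicate wells, three experiments. IC50 came from a variable-slope sigmoidal concentration–response fit.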
(Tetrazolium dyes change colour on reduction, which living cells bring about.)

For assay [5], the system named is LNCaP. The assay is described as follows: Antiproliferative activity against human LNCAP cells after 72 hrs in presence of DHT. The assay is classed as functional, cell-based. In short, it runs like this: as §1
Assay [6] concerns LNCaP. The experiment in a line: Antiproliferative activity against human LNCAP cells at 10 uM after 72 hrs in presence of DHT. The assay is classed as functional, cell-based. An outline of the steps: as §1
Assay [7] deals with LNCaP. The experiment in a line: Antiproliferative activity against human LNCAP cells at 0.3 uM after 72 hrs in presence of DHT. Type of assay: functional, cell-based. An outline of the steps:
as §1

Assay [8] has as its system LNCaP. The experiment in a line: Induction of androgen receptor protein expression in human LNCAP cell nucleus at > 10 uM after 24 hrs by chemoluminescence assay in presence of DHT. Type of assay: functional, cell-based. In short, it runs like this: (§3)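 Near-confluent LNCaP cells were switched to steroid-free medium for 24 h, then exposed 24 h to compounds with or without 10 nM DHT. Nuclear and cytoplasmic fractions were extracted and assayed by BCA. Protein (40 μg) was run on SDS-PAGE, blotted to PVDF, and probed overnight at 4 °C with anti-AR, then with an HRP anti-rabbit secondary. Duplicates, three experiments.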

For assay [9], the system named is LNCaP. The assay is described as follows: Induction of androgen receptor protein expression in human LNCAP cell nucleus at 1 to 30 uM after 24 hrs by chemoluminescence assay in presence of DHT relative to control. The assay is classed as functional. An outline of the steps: as §3
The test system of assay [10] is LNCaP. The experiment in a line: Antiandrogenic activity in human LNCAP cells assessed as reduction in DHT-stimulated PSA release after 24 hrs by ELISA.
In assay [11] the test system is PC-3. The experiment in a line: Antiproliferative activity against human PC3 cells after 72 hrs by trypan blue assay. The assay is classed as cell-based. Particulars: PC-3, 72 h.
Assay [12] relates to LNCaP. The assay is described as follows: Reduction of androgen receptor protein expression in human LNCAP cell cytoplasm at > 10 uM after 24 hrs by chemoluminescence assay in presence of DHT. The assay is classed as functional, cell-based. In short, it runs like this: as §3
In assay [13] the test system is LNCaP. The experiment in a line: Induction of androgen receptor protein expression in human LNCAP cell nucleus at 1 to 30 uM after 24 hrs by chemoluminescence assay in presence of DHT relative to cytoplasm. The assay is classed as functional. An outline of the steps:
as §3

The subject of assay [14] is LNCaP. The experiment in a line: Cytotoxicity against human LNCAP cells at 1 uM after 24 hrs by WST-1 assay. Type of assay: functional, cell-based. An outline of the steps: as §2

As to `COC(=O)/C=C/c1ccc(O)c(O)c1` [METHYLCAFFEATE], the figures for the IC50 in assay [1] and in assay [3] were 21.3 µM and over 100 µM, respectively. For the same compound, the result in assay [2] was inactive.

Take `O=C(/C=C/c1ccc(O)c(O)c1)OCCCc1ccccc1`: the results for the IC50 in assay [1] and in assay [3] were 11.9 µM and 26.6 µM, respectively. Besides, the inhibition at 100 µM in [4] was over 80%. The Activity entry in assay [5] is “Dose-dependent effect”.

With `O=C(/C=C/c1ccc(O)c(O)c1)OCc1ccccc1` [BENZYL CAFFEATE], the IC50 in assay [1] was found to be 15.3 µM; in assay [3], 45.6 µM. Moreover, in assay [5], the Activity entry is “Dose-dependent effect”.

Regarding `Cc1ccc(CCOC(=O)/C=C/c2ccc(O)c(O)c2)cc1`, the IC50 in [1] is 11.3 µM; in [3] it was 14 µM. The inhibition at 100 µM in assay [4] is over 80%. Moreover, the Activity result in assay [5] is “Dose-dependent effect”.

For `O=C(/C=C/c1ccc(O)c(O)c1)OCC(c1ccccc1)c1ccccc1`, the IC50 in assay [1] amounted to 18.5 µM; in [3], 20.8 µM. Besides, in assay [6], the result was Active. Further, the inhibition at 100 µM in [4] is over 80%. Moreover, the Activity entry in assay [5] was “Dose-dependent effect”.

In the case of `O=C(/C=C/c1ccc(O)c(O)c1)Oc1ccccc1`, the IC50 in [1] was 12.5 µM; in assay [3], 65.9 µM. In addition, in assay [5], the Activity entry was “Dose-dependent effect”.

`O=C(/C=C/c1ccc(O)c(O)c1)OCCc1cccc2ccccc12`: the IC50 in [1] was 13.2 µM; in assay [3], 9.3 µM. For the same compound, the result in [6] was Active. Moreover, the inhibition at 100 µM in assay [4] was over 80%. The Activity entry in assay [5] is “Dose-dependent effect”.

For `O=C(/C=C/c1ccc(O)c(O)c1)OCCc1ccc(F)cc1`, the values for the IC50 in [1] and in assay [3] were 12.8 µM and 20.8 µM, respectively. Also, the inhibition at 100 µM in assay [4] is over 80%. Further, in assay [5], the Activity entry was “Dose-dependent effect”.

For the compound `C=C(C)CCOC(=O)/C=C/c1ccc(O)c(O)c1`, the figures for the IC50 in [1] and in assay [3] were 9.5 µM and 20.6 µM, respectively. Also, in assay [2], the outcome was inactive. The inhibition at 100 µM in assay [4] is over 80%.

With `CC(C)OC(=O)/C=C/c1ccc(O)c(O)c1`, the IC50 in assay [1] is 13 µM; in assay [3], 51.9 µM.

Take `O=C(/C=C/c1ccc(O)c(O)c1)OCCc1ccccc1` [CAFFEIC ACID PHENETHYL ESTER]: the IC50 was found to be 16.5 µM in assay [1], 6.2 µM in assay [10], 51.4 µM in assay [11] and 33.7 µM in [3]. Besides, the outcome in [7], in assay [8] and in assay [12] was Active. Also, the “fold change (FC)” value in assay [9] and in assay [13] was 5 throughout. In addition, the Activity result in assay [5] is “Dose-dependent effect”.

`O=C(O)/C=C/c1ccc(O)c(O)c1` [CAFFEIC ACID]: the results for the IC50 in assay [1] and in [3] were 15.3 µM and over 100 µM, respectively. For the same compound, in [14], the result was inactive.

Consider `O=C(/C=C/c1ccc(O)c(O)c1)NCCc1ccccc1` [CAFFEIC ACID PHENETHYL AMIDE], for which the values for the IC50 in [1] and in assay [3] were 13.8 µM and over 100 µM, respectively. The Activity entry in assay [5] is “Dose-dependent effect”.

Regarding `COc1ccc(CCOC(=O)/C=C/c2ccc(O)c(O)c2)cc1`, the IC50 in [1] amounted to 17.4 µM; in [3], 47.3 µM. Further, in assay [2], the outcome was inactive.

As to `CCCOC(=O)/C=C/c1ccc(O)c(O)c1`, the IC50 in [1] was 14.2 µM; in [3] it was 60.7 µM. Also, the Activity entry in assay [5] is “Dose-dependent effect”.

Take `CCCCOC(=O)/C=C/c1ccc(O)c(O)c1` [BUTYL CAFFEATE]: the IC50 in [1] was found to be 12.6 µM; in assay [3], 45.4 µM.

Regarding `CC(C)CCOC(=O)/C=C/c1ccc(O)c(O)c1`, the IC50 in assay [1] turned out to be 23.8 µM; in assay [3] it was 45.4 µM.

Regarding `O=C(/C=C/c1ccc(O)c(O)c1)OCCC1CCCCC1`, the values for the IC50 in assay [1], in assay [10] and in assay [3] were 15.1 µM, 2 µM and 6.8 µM, respectively. Further, the outcome in assay [7], in assay [8], in assay [6] and in [12] was Active. Further, the “fold change (FC)” value in assay [9] and in [13] was 5 in each case. In assay [4], the inhibition at 100 µM is over 95%. For the same compound, the Activity result in [5] was “Dose-dependent effect”.

Turning to `CCOC(=O)/C=C/c1ccc(O)c(O)c1` [ETHYL CAFFEATE], the concentration for half-maximal inhibition (IC50) in [1] was 13.3 µM; in assay [3], over 100 µM. In addition, the result in assay [2] was inactive.
